Bioassay records (PubChem)
OX1R antag-1 = antagonists of human orexin 1 receptor (OX1R). Orexin/Hypocretin receptor type 1 (Homo sapiens), O43613. inhibition, % at 6.6 µM. OX1R-expressing cells, FRET antagonist read-out. 1.8% of 330,000 active; in the data active = inhibition mostly above about 38%, no sharp cut-off; inactive = mostly below about 40%
Target sequence (O43613 whole entry, looked up): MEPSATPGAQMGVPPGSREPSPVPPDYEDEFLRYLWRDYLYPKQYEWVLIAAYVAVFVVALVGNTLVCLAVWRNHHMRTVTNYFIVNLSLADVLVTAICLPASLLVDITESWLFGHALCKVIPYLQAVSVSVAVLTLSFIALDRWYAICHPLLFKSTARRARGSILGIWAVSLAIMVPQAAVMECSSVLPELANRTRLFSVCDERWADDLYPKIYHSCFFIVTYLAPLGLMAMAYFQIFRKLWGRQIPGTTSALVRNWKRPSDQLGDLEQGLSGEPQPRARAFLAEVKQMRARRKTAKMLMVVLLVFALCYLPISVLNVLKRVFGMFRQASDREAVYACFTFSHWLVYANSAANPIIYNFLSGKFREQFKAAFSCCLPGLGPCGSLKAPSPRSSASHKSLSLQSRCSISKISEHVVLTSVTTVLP
CHO parental Ca = ATP-evoked calcium signal inhibitors, parental CHO, primary screen, counter-screen for OX1R antagonist project, cell-based, fluorescence, Fluo-8 calcium dye; 0.63% of 330,000 active; parental CHO-K1, ATP-induced calcium, Fluo-8 fluorescence; inhibition, % at 5.6 µM;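 active = inhibition above that plate's mean sample inhibition plus 3 SD, cut at about 26% in these data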
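Assay system: untransfected parental CHO cell line. Also added: ATP agonist challenge. Dosing: one dose, 5.6 µM nominal. Measured by: Fluo-8 fluorescence. Read-out: % inhibition. Benchmarks: ATP wells versus no-ATP DMSO wells. Repeats: no replicates.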
OX1R antag-2 = OX1R (HCRTR1) antagonists, primary screen, fluorescence, CHO/OX1R cells, Fluo-8 calcium, orexin A. Orexin/Hypocretin receptor type 1 (Homo sapiens), O43613. Fluo-8 calcium fluorescence. inhibition, % at 5 µM. 0.43% of 330,000 active;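 active = inhibition above its plate's threshold, mean inhibition of all tested compounds on the plate plus 3 SD, cut at about 37% in these data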
GalR3 antag = GalR3 antagonists in HEK293 cells, primary screen, cell-based, fluorescence readout; Galanin receptor type 3 (Homo sapiens), O60755; HEK293 GalR3-CNG cAMP membrane potential fluorescence; galR3 body fused to GalR1 C-terminus; inhibition, % at 3 µM; 0.44% of 360,000 active; AID 651719, 2012;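 active = inhibition above the screen-wide average plus 3 SD, cut at about 13% in these data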;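 note: forskolin and galanin both at EC90 stimulate the cells; cAMP rise reported by CNG channel membrane potential dye signal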
TAAR1 agonist = human TAAR1 agonists, primary screen, Fluo-8 calcium fluorescence, CHO RD-HGA16 cells; vehicle wells 0%, saturating PEA agonist 100%; activation, % at 3 µM; 0.99% of 360,000 active; AID 624467, 2012;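 active = activation above the mean activation of all test compounds in the run plus 3 SD, cut at about 38% in these data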
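Test system: RD-HGA16 (CHO) cells co-expressing Gα16 and hTAAR1 | Doses: Single dose, 3 µM | Schedule: 17-24 h seeding, 75 min 37 °C dye, 30 min RT | Evaluation: % activation from peak over basal fluorescence ratio, DMSO-to-PEA scaled | Technique: Kinetic Fluo-8 calcium fluorescence | Benchmarks: Low control DMSO, high control PEA (EC100)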
TAAR1 antagonist = human TAAR1 antagonists, primary screen, Fluo-8 calcium fluorescence, CHO RD-HGA16 cells. antagonist. inhibition, % at 3 µM. 1.5% of 360,000 active;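 active = inhibition above a per-plate cutoff, the mean inhibition of test compounds on that plate plus 3 SD, cut at about 49% in these data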
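Test system – hTAAR1-expressing CHO RD-HGA16 cells, Gα16-coupled · Also added – β-PEA at EC80 concentration, post-compound challenge · Compound – 3 µM, single point · Incubation – dye loading 75 min at 37 °C, then 30 min room temperature · Measured by – Fluo-8 intracellular calcium dye fluorescence, real-time kinetic reads · Benchmarks – vehicle and agonist controls · Replicates – singlicate, one well per test compound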
Numbers stand for hits; . = inactive; / = no result given. Only some compounds are listed: those with a hit (about 4.3% of all), similar ones and a draw of the others.

SMILES	OX1R antag-1	CHO parental Ca	OX1R antag-2	GalR3 antag	TAAR1 agonist	TAAR1 antagonist
O=C(NCCN1CCC(n2c(=O)[nH]c3ccccc32)CC1)c1ccccc1Cl	/	/	/	.	.	.
O=C(N/N=C/c1cccnc1)c1ccc(NC(=O)C(c2ccccc2)c2ccccc2)cc1	.	.	.	.	.	57
O=C(NCCN1CCOCC1)c1ccc(Cl)c(S(=O)(=O)NCc2ccccc2)c1	.	.	.	.	.	.
Cc1cc(O)c(-c2cc(C(=O)NCCc3ccc(S(N)(=O)=O)cc3)[nH]n2)cc1C	.	.	.	.	.	.
CO[C@H]1CN(C)C(=O)c2ccc(NC(=O)C3CCC3)cc2OC[C@H](C)N(CC2CCCCC2)C[C@@H]1C	/	/	/	.	.	.
CN(C)CCCNc1nc2cc(-c3cnn(C)c3)sc2c(=O)n1C	/	/	/	.	.	.
COc1cccc(/C=C2\SC(=S)N(NS(=O)(=O)c3ccccc3)C2=O)c1OC	50	.	.	.	.	.
COC(=O)[C@H](Cc1ccccc1)N1C/C=C\COc2c(Cl)cc(Cl)cc2S1(=O)=O	32	.	.	.	.	.
COc1ccc(C#CC2=CC(=O)CC(C)(C)C2)cc1	/	/	/	.	.	.
O=C(Nc1ccccc1Cl)NC1(C(=O)NCc2cccnc2)CCCCC1	.	.	.	.	.	.
COCC(C)NC(=O)CSc1nc2ccccc2c(=O)n1CCc1ccc(S(N)(=O)=O)cc1 (stereo not drawn)	.	.	.	.	.	54
Nc1cc(S(=O)(=O)C(F)(F)F)ccc1C(=O)O	.	.	.	.	.	.
CCc1ccc(S(=O)(=O)NCc2csc(-c3cccnc3)n2)s1	63.8	.	.	/	.	.
COCCCN(Cc1cc(OC)c(OC)c(OC)c1)C(=S)Nc1cccc(SC)c1	/	/	/	.	.	.
O=C(Cn1nnc2ccccc2c1=O)NCCc1ccc(F)cc1	.	.	.	/	/	/
COc1cc(/C=C2/SC(=O)NC2=O)ccc1Oc1ccc([N+](=O)[O-])cc1[N+](=O)[O-]	47	.	.	.	.	.
CCN(C(=O)CN1C(=O)S/C(=C\c2ccc(F)cc2)C1=O)C1CCS(=O)(=O)C1 (stereo not drawn)	40.6	.	.	.	.	.
Nc1c(C(=O)c2cccs2)oc2ccccc12	68	.	.	.	.	.
CCOC(=O)c1c(NC(=S)Nc2ccccc2)sc(C)c1C	38	.	.	.	.	.
Cc1cccc(C)c1NC(=O)CN(C)C(=O)c1cccc(S(=O)(=O)N2CCN(c3ccccc3)CC2)c1	.	.	.	.	.	.
CC(C)OCCCNC(=O)c1ccccc1NC(=O)C1=CSCCO1	.	.	.	.	.	.
O=S(=O)(NCCOCC(F)(F)F)c1ccc2oc3ccccc3c2c1	.	59	56	.	.	.
O=C1NC[C@H](c2ccccc2)OC(=O)[C@H](Cc2ccc(F)cc2)CC/C=C/C[C@@H]1CC(=O)N(CCO)Cc1ccccc1	.	.	.	.	.	57
O=C(CC1CCCC1)N[C@H](C(=O)N1CCC[C@H]1C(=O)NCc1ccccc1)c1ccccc1	/	/	/	.	.	.
Cc1cccc(C(=O)N2CCc3cc(-c4nc(NC(=O)CN5CCCC5)sc4C)ccc32)c1	.	.	.	.	.	.
O=C(COc1ccc(S(=O)(=O)N2CCCC2)cc1Cl)Nc1ccc2c(c1)OCO2	.	.	.	.	.	50
Oc1ccc(Cl)cc1Cc1cc(Cl)ccc1O	46	.	.	/	.	.
